Reference: ChEMBL document CHEMBL2093137, “WHO-TDR NTD Screening”
Converted amounts (≈) assume the structure as drawn.

Key:
[1] = WHO-TDR: Cytotoxicity; assay type: toxicity, cell-based; details: human, MRC5 cells
Plasmodium falciparum K1 = test: WHO-TDR: Malaria; assay type: functional, organism-based, Homo sapiens; details: Erythrocyte
Method in brief: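 Values are IC50 figures for antiplasmodial potency. They come from a whole-organism screen of 10,000 diverse Life Chemicals compounds against Plasmodium falciparum K1 growing inside human red blood cells, run by previously published standard procedures.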

Trypanosoma cruzi = test: WHO-TDR: Chagas disease; assay type: functional, organism-based, Homo sapiens; details: MRC5
Method in brief: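 Following previously published standard procedures, with a reference drug as positive control, a whole-organism assay was run on Trypanosoma cruzi Tulahuen CL2 beta-galactosidase strain amastigotes inside MRC-5SV2 human lung fibroblast host cells. The 10,000 compounds tested formed a diverse Life Chemicals library filtered for drug-likeness and reactive groups. Results are expressed as IC50 for antiparasitic potency.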

[2] = tested on: Trypanosoma brucei brucei; test: WHO-TDR: Human African Trypanosomiasis (HAT); assay type: functional, organism-based; details: Squib-427
Method in brief: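 Values are IC50 figures for antiparasitic potency. They come from a whole-organism screen of 10,000 diverse Life Chemicals compounds against bloodstream-form Trypanosoma brucei (Squib 427 strain).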

Leishmania infantum = test: WHO-TDR: Leishmaniasis; assay type: functional, organism-based, Mus musculus; details: Macrophage
Method in brief: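 Values are IC50 figures for antiparasitic potency. They come from a whole-organism screen of a 10,000-compound diverse Life Chemicals library against Leishmania infantum MHOM/MA(BE)/67 amastigotes inside murine peritoneal macrophage host cells.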

Schistosoma mansoni [3] = test: (§1) WHO-TDR: Schistosomiasis; assay type: functional; parameters: concentration or dose not given beside the values
Method in brief: (§2)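 In this whole-organism assay, larval and/or adult worms of Schistosoma mansoni (Puerto Rican strain) were exposed to compounds from a diverse Life Chemicals library of 10,000 members. A reference drug served as positive control. Activity is stated as percent inhibition and IC50.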

Schistosoma mansoni [4] = test: as §1; assay type: functional, organism-based; method in brief: as §2
Onchocerca lienalis = test: WHO-TDR: Onchocerciasis; assay type: functional; parameters: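 at 12.5 µM on microfilariae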
Method in brief: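 Microfilariae of Onchocerca ochengi or Onchocerca lienalis, animal pathogens standing in for the human parasite, were exposed to compounds in a whole-organism screen. The compounds came from a 10,000-compound diverse Life Chemicals library filtered for drug-likeness and reactive groups. Results are expressed as percent inhibition and IC50.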

Structure (SMILES) | IC50 [1] | IC50 (Plasmodium falciparum K1) | IC50 (Trypanosoma cruzi) | IC50 [2] | IC50 (Leishmania infantum) | % Inhibition (Schistosoma mansoni [3]) | IC50 (Schistosoma mansoni [4]) | % Inhibition (Onchocerca lienalis)
O=C(Nc1cc2ccccc2cc1NC(=O)c1ccc2c(c1)OCCO2)c1ccc2c(c1)OCCO2 | > 14.5 µg/mL | > 14.5 µg/mL | > 14.5 µg/mL | > 14.5 µg/mL | > 14.5 µg/mL | 100% | 8.8 µM | 13.3%
CCOc1ccc(C(=O)Nc2ccc(Nc3nc(C)cc(N(CC)CC)n3)cc2)cc1OCC | 3.94 µg/mL (≈ 8.5 µM) | 0.51 µg/mL (≈ 1.1 µM) | 0.428 µg/mL (≈ 0.922 µM) | 4.4 µg/mL (≈ 9.49 µM) | 4.5 µg/mL (≈ 9.71 µM) | 100% | 8.3 µM | 20%
CN(C)CCCN(C(=O)c1cc(-c2cccs2)nc2ccccc12)c1nc2c(F)cccc2s1 | 4.21 µg/mL (≈ 8.58 µM) | 1.2 µg/mL (≈ 2.44 µM) | 4.32 µg/mL (≈ 8.81 µM) | 0.383 µg/mL (≈ 0.781 µM) | 5.12 µg/mL (≈ 10.4 µM) | 100% | 4.3 µM | 0%
CCOC(=O)c1c(NC(=O)C(C)Sc2nnc(NC(C)=O)s2)sc2c1CCCC2 (stereo unspecified) | > 13.6 µg/mL | > 13.6 µg/mL | > 13.6 µg/mL | > 13.6 µg/mL | > 13.6 µg/mL | 100% | 9.8 µM | 0%
C=CCN(CC=C)S(=O)(=O)c1ccc(C(=O)Nc2nc3ccc(C(C)C)cc3s2)cc1 | > 11 µg/mL | > 11 µg/mL | 4.48 µg/mL (≈ 9.84 µM) | > 11 µg/mL | > 11 µg/mL | 100% | 5.7 µM | 0%
CN(CC1CCCO1)S(=O)(=O)c1ccc(C(=O)Nc2cccc(-c3nc4ccccc4o3)c2)cc1 (stereo unspecified) | > 8.86 µg/mL | > 8.86 µg/mL | > 8.86 µg/mL | 4.38 µg/mL (≈ 8.92 µM) | 4.66 µg/mL (≈ 9.49 µM) | 100% | 7.4 µM | 13.3%
CCN(CC)c1cc(C)nc(Nc2ccc(NC(=O)c3cccs3)cc2)n1 | 2.96 µg/mL (≈ 7.76 µM) | 0.378 µg/mL (≈ 0.99 µM) | 0.295 µg/mL (≈ 0.773 µM) | 0.472 µg/mL (≈ 1.24 µM) | 3.7 µg/mL (≈ 9.71 µM) | 100% | 4.7 µM | -1%
CCc1ccc(NC(=O)c2oc3ccccc3c2NC(=O)Cc2cccs2)cc1 | > 12.1 µg/mL | > 12.1 µg/mL | > 12.1 µg/mL | > 12.1 µg/mL | > 12.1 µg/mL | 100% | 6.5 µM | 0%
CN(C)CCCN(C(=O)/C=C/c1ccccc1Cl)c1nc2cc3c(cc2s1)OCO3 | 0.462 µg/mL (≈ 1.04 µM) | 1.44 µg/mL (≈ 3.25 µM) | 0.408 µg/mL (≈ 0.919 µM) | 0.428 µg/mL (≈ 0.964 µM) | 0.467 µg/mL (≈ 1.05 µM) | 100% | 4.3 µM | 0%
Cc1nc(-c2ccccc2)sc1C(=O)Nc1cccc(-c2cn3c(n2)SCC3)c1 | 8.81 µg/mL (≈ 21.1 µM) | 10.4 µg/mL (≈ 24.8 µM) | 10.5 µg/mL (≈ 25 µM) | > 12.6 µg/mL | 4.07 µg/mL (≈ 9.71 µM) | 100% | 2.7 µM | 0%
Cc1ccc(NC(=O)c2oc3ccccc3c2NC(=O)CC(c2ccccc2)c2ccccc2)cc1C | > 14.7 µg/mL | > 14.7 µg/mL | > 14.7 µg/mL | > 14.7 µg/mL | 4.75 µg/mL (≈ 9.71 µM) | 100% | 6.7 µM | 0%
CCN(CC)c1cc(C)nc(Nc2ccc(NC(=O)c3c(F)cccc3F)cc2)n1 | 2.86 µg/mL (≈ 6.95 µM) | 0.77 µg/mL (≈ 1.87 µM) | 0.26 µg/mL (≈ 0.632 µM) | 3.63 µg/mL (≈ 8.81 µM) | 3.9 µg/mL (≈ 9.49 µM) | 100% | 7.4 µM | -1%
